From ChEMBL document CHEMBL1275391, “Design, synthesis, and preclinical evaluation of new 5,6- (or 6,7-) disubstituted-2-(fluorophenyl)quinolin-4-one derivatives as potent antitumor agents” (J Med Chem, 2010)

Key:
CCRF-CEM = assay: Growth inhibition of human CCRF-CEM cells; assay type: functional
K562 = assay: Growth inhibition of human K562 cells; assay type: functional
MOLT-4 = assay: Growth inhibition of human MOLT4 cells; assay type: functional
[1] = Growth inhibition of human […] cells; assay type: functional
SR = assay: Growth inhibition of human SR cells; assay type: functional
A549 = assay: Growth inhibition of human A549 cells; assay type: functional
HOP-92 = assay: Growth inhibition of human HOP92 cells; assay type: functional
NCI-H23 = assay: Growth inhibition of human NCI-H23 cells; assay type: functional
NCI-H322M = assay: Growth inhibition of human NCI-H322M cells; assay type: functional
NCI-H460 [2] = assay: Growth inhibition of human NCI-H460 cells; assay type: functional
HCT-116 [3] = assay: Growth inhibition of human HCT116 cells; assay type: functional
KM12 = assay: Growth inhibition of human KM12 cells; assay type: functional
SF-268 = assay: Growth inhibition of human SF268 cells; assay type: functional
SNB-19 = assay: Growth inhibition of human SNB19 cells; assay type: functional
SNB-75 = assay: Growth inhibition of human SNB75 cells; assay type: functional
U-251 = assay: Growth inhibition of human U251 cells; assay type: functional
MDA-MB-435 = assay: Growth inhibition of human MDA-MB-435 cells; assay type: functional
UACC-62 = assay: Growth inhibition of human UACC62 cells; assay type: functional
OVCAR-5 = assay: Growth inhibition of human OVCAR5 cells; assay type: functional
OVCAR-8 = assay: Growth inhibition of human OVCAR8 cells; assay type: functional
NCI/ADR-RES = assay: Growth inhibition of human NCI/ADR-RES cells; assay type: functional
786-0 = assay: Growth inhibition of human 786-0 cells; assay type: functional
A498 = assay: Growth inhibition of human A498 cells; assay type: functional
ACHN = assay: Growth inhibition of human ACHN cells; assay type: functional
CAKI-1 = assay: Growth inhibition of human Caki1 cells; assay type: functional
RXF 393 = assay: Growth inhibition of human RXF393 cells; assay type: functional
PC-3 = assay: Growth inhibition of human PC3 cells; assay type: functional
DU-145 = assay: Growth inhibition of human DU145 cells; assay type: functional
MCF7 = assay: Growth inhibition of human MCF7 cells; assay type: functional
MDA-MB-231 = assay: Growth inhibition of human MDA-MB-231 cells; assay type: functional
BT-549 = assay: Growth inhibition of human BT549 cells; assay type: functional
MDA-MB-468 = assay: Growth inhibition of human MDA-MB-468 cells; assay type: functional
HCT-116 [4] = assay: Cytotoxicity against human HCT116 cells after 48 hrs by MTT assay; assay type: functional, cell-based; conditions: HCT-116, 48 h
In short: (§1)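 Cells exposed to a range of compound concentrations for 48 h, washed once with PBS, then incubated with MTT for 2 h. Formazan dissolved in DMSO and absorbance read at 570 nm. IC50 taken as the concentration giving 50% inhibition of proliferation.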

[5] = Cytotoxicity against human Hep3B cells after 48 hrs by MTT assay; assay type: functional, cell-based, Hep 3B2; in short: as §1
NCI-H460 [6] = assay: Cytotoxicity against human H460 cells after 48 hrs by MTT assay; assay type: functional, cell-based; conditions: NCI-H460, 48 h; in short: as §1
[7] = biological target: Insulin-like growth factor 1 receptor (Homo sapiens) (UniProt P08069); assay: Inhibition of tyrosine phosphorylation of IGF1R in human Hep3B cells assessed as decrease of phosphorylated IGF1R level after 12 hrs by Western blotting; assay type: cell-based; conditions: Hep 3B2
Chain of Insulin-like growth factor 1 receptor (Homo sapiens) (P08069 31-736 limits assumed): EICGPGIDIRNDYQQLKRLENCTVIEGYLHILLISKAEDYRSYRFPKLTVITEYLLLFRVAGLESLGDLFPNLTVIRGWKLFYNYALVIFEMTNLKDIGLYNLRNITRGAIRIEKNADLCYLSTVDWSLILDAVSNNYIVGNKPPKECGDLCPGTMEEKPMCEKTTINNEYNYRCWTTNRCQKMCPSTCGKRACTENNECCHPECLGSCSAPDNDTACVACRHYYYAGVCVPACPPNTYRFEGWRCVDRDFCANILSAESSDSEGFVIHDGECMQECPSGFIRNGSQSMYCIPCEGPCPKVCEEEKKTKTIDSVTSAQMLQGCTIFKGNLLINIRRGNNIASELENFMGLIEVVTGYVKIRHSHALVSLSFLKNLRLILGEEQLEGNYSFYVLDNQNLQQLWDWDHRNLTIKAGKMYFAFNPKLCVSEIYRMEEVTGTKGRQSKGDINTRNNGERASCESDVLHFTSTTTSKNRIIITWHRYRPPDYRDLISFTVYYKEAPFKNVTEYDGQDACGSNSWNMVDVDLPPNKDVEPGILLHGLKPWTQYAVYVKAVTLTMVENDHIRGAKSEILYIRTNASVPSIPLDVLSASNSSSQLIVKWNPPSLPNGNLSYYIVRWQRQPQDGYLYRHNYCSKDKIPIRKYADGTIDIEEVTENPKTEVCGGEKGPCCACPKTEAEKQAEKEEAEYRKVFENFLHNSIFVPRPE
Chain of Insulin-like growth factor 1 receptor (Homo sapiens) (P08069 741-1367 limits assumed): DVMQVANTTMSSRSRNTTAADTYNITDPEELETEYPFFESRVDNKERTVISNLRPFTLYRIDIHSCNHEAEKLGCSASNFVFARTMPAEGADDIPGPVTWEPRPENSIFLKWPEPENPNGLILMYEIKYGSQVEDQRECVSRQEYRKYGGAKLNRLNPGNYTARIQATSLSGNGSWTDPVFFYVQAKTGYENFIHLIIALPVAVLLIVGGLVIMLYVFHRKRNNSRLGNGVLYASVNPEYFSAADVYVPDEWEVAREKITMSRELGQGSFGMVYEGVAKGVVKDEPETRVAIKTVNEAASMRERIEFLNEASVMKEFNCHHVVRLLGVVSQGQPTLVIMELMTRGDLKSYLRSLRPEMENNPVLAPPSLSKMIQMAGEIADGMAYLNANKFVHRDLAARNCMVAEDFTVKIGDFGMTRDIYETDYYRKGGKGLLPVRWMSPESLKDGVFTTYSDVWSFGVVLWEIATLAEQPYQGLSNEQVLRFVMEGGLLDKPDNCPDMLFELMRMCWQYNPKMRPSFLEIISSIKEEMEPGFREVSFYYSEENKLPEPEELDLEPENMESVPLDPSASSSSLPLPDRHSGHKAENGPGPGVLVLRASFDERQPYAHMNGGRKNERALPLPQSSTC
In short: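 Hep3B cells were exposed to a range of concentrations for 12 h at 37 C, with DMSO as vehicle control. They were lysed in Tris-HCl pH 7.9 buffer containing Triton X-100, SDS, NaF, orthovanadate and protease inhibitors, then centrifuged. Lysates were immunoblotted with anti-pY1135/1136-IGF-1R, and IGF-1R β-subunit served as loading control.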

[8] = biological target: Phosphodiesterase 4 (Homo sapiens) (UniProt P27815+Q08499+Q07343+Q08493); assay: Inhibition of human PDE4 at 10 uM; assay type: protein assay
[9] = biological target: Tyrosine-protein kinase Yes (Homo sapiens) (UniProt P07947); assay: Inhibition of human YES1 at 10 uM
Chain of Tyrosine-protein kinase Yes (Homo sapiens) (P07947 2-543 limits assumed): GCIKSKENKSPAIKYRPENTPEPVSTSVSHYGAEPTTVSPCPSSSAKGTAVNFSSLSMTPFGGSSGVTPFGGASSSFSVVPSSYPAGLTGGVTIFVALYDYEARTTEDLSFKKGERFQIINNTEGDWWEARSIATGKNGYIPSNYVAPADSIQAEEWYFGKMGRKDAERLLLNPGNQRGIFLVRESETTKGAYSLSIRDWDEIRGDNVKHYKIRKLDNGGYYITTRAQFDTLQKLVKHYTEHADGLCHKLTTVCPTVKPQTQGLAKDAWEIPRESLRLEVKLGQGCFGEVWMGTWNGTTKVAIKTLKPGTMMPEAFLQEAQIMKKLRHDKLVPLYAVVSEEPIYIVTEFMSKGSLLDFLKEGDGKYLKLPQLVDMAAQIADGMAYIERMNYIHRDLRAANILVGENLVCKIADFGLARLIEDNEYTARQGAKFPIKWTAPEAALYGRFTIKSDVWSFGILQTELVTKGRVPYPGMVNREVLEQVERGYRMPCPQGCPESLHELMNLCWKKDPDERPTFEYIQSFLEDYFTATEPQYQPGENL

UGT1A1 = UGT1A1 (Homo sapiens, UniProt P22309); assay: Inhibition of human UGT1A1 at 10 uM
Chain of UGT1A1 (P22309 whole entry): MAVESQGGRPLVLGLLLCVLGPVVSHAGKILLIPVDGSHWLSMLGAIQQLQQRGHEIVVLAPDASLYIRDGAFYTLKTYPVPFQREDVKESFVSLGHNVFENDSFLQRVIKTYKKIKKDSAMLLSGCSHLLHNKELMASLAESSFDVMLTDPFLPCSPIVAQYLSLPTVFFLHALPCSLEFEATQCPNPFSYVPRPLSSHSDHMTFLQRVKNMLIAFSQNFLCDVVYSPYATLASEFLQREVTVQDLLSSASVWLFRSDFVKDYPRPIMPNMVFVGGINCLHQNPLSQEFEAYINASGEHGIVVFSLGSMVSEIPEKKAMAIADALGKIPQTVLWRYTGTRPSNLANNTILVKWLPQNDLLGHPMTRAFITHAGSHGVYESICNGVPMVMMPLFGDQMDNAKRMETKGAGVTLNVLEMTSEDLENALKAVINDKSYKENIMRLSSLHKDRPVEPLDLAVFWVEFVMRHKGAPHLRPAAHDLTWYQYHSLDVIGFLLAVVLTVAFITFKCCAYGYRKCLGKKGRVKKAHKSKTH

[10] = biological target: cGMP-specific 3',5'-cyclic phosphodiesterase (Homo sapiens) (UniProt O76074); assay: Inhibition of human PDE5 at 10 uM
[11] = read-out: pLC50 (the source's name) (converted)

With `COc1ccc2[nH]c(-c3cccc(F)c3)cc(=O)c2c1O` the GI50 (CCRF-CEM) was 34.7 nM, the CC50 (CCRF-CEM; [11]) was > 100000 nM and the TGI (CCRF-CEM; read-out: pTGI) was > 100000 nM. The GI50 (K562) was 24 nM, the CC50 (K562; [11]) was > 100000 nM and the TGI (K562; read-out: pTGI (converted)) was 204 nM. For the same compound, the GI50 (MOLT-4) was 47.9 nM, the CC50 (MOLT-4; [11]) was > 100000 nM and the TGI (MOLT-4; read-out: pTGI (converted)) was 19100 nM. The GI50 [1] was 33.1 nM, the CC50 [1, 11] was > 100000 nM and the TGI ([1]; read-out: pTGI (converted)) was 16200 nM. The GI50 (SR) was 12 nM, the CC50 (SR; [11]) was > 100000 nM and the TGI (SR; read-out: pTGI (converted)) was 67.6 nM. For the same compound, the GI50 (A549) was 41.7 nM, the CC50 (A549; [11]) was 93300 nM and the TGI (A549; read-out: pTGI (converted)) was 14800 nM. For the same compound, the GI50 (HOP-92) was 4900 nM, the CC50 (HOP-92; [11]) was > 100000 nM and the TGI (HOP-92; read-out: pTGI (converted)) was 36300 nM. For the same compound, the GI50 (NCI-H23) was 34.7 nM, the CC50 (NCI-H23; [11]) was > 100000 nM and the TGI (NCI-H23; read-out: pTGI (converted)) was 13800 nM. For the same compound, the GI50 (NCI-H322M) was 851 nM, the CC50 (NCI-H322M; [11]) was > 100000 nM and the TGI (NCI-H322M; read-out: pTGI) was > 100000 nM. It also gave a GI50 (NCI-H460 [2]) of 33.1 nM, a CC50 (NCI-H460 [2]; [11]) of 32400 nM and a TGI (NCI-H460 [2]; read-out: pTGI (converted)) of 1050 nM. For the same compound, the GI50 (HCT-116 [3]) was 33.1 nM, the CC50 (HCT-116 [3]; [11]) was 29500 nM and the TGI (HCT-116 [3]; read-out: pTGI (converted)) was 1780 nM. The GI50 (KM12) was 27.5 nM, the CC50 (KM12; [11]) was 5500 nM and the TGI (KM12; read-out: pTGI (converted)) was 151 nM. For the same compound, the GI50 (SF-268) was 61.7 nM, the CC50 (SF-268; [11]) was 89100 nM and the TGI (SF-268; read-out: pTGI (converted)) was 15500 nM. For the same compound, the GI50 (SNB-19) was 28.8 nM, the CC50 (SNB-19; [11]) was > 100000 nM and the TGI (SNB-19; read-out: pTGI (converted)) was 437 nM. For the same compound, the GI50 (SNB-75) was 15.1 nM, the CC50 (SNB-75; [11]) was 44700 nM and the TGI (SNB-75; read-out: pTGI (converted)) was 58.9 nM. The GI50 (U-251) was 42.7 nM, the CC50 (U-251; [11]) was 55000 nM and the TGI (U-251; read-out: pTGI (converted)) was 14500 nM. For the same compound, the GI50 (MDA-MB-435) was < 10 nM, the CC50 (MDA-MB-435; [11]) was > 100000 nM and the TGI (MDA-MB-435; read-out: pTGI (converted)) was 45.7 nM. For the same compound, the GI50 (UACC-62) was 30.9 nM, the CC50 (UACC-62; [11]) was 93300 nM and the TGI (UACC-62; read-out: pTGI (converted)) was 20000 nM. For the same compound, the CC50 (OVCAR-5; [11]) was 46800 nM, the TGI (OVCAR-5; read-out: pTGI (converted)) was 15800 nM and the GI50 (OVCAR-8) was 56.2 nM. It also gave a CC50 (OVCAR-8; [11]) of 81300 nM, a TGI (OVCAR-8; read-out: pTGI (converted)) of 16200 nM and a GI50 (NCI/ADR-RES) of 20.9 nM. It also gave a CC50 (NCI/ADR-RES; [11]) of 40700 nM, a TGI (NCI/ADR-RES; read-out: pTGI (converted)) of 53.7 nM and a GI50 (786-0) of 50.1 nM. The CC50 (786-0; [11]) was 89100 nM, the TGI (786-0; read-out: pTGI (converted)) was 16200 nM and the GI50 (A498) was 24.6 nM. It also gave a CC50 (A498; [11]) of 41700 nM, a TGI (A498; read-out: pTGI (converted)) of 209 nM and a GI50 (ACHN) of 97.7 nM. The CC50 (ACHN; [11]) was > 100000 nM, the TGI (ACHN; read-out: pTGI (converted)) was 33900 nM and the GI50 (CAKI-1) was 46.8 nM. For the same compound, the CC50 (CAKI-1; [11]) was > 100000 nM, the TGI (CAKI-1; read-out: pTGI (converted)) was 22900 nM and the GI50 (RXF 393) was 17.4 nM. For the same compound, the CC50 (RXF 393; [11]) was 56200 nM, the TGI (RXF 393; read-out: pTGI (converted)) was 45.7 nM and the GI50 (PC-3) was 32.4 nM. It also gave a CC50 (PC-3; [11]) of 70800 nM, a TGI (PC-3; read-out: pTGI (converted)) of 15500 nM and a GI50 (DU-145) of 20.9 nM. It also gave a CC50 (DU-145; [11]) of 33900 nM, a TGI (DU-145; read-out: pTGI (converted)) of 52.5 nM and a GI50 (MCF7) of 30.2 nM. For the same compound, the CC50 (MCF7; [11]) was > 100000 nM, the TGI (MCF7; read-out: pTGI) was > 100000 nM and the GI50 (MDA-MB-231) was 61.7 nM. For the same compound, the CC50 (MDA-MB-231; [11]) was > 100000 nM, the TGI (MDA-MB-231; read-out: pTGI (converted)) was 22900 nM and the GI50 (BT-549) was 145 nM. The CC50 (BT-549; [11]) was > 100000 nM, the TGI (BT-549; read-out: pTGI (converted)) was 26900 nM and the GI50 (MDA-MB-468) was 39.8 nM. The CC50 (MDA-MB-468; [11]) was 851 nM, the TGI (MDA-MB-468; read-out: pTGI (converted)) was 219 nM and the IC50 (HCT-116 [4]) was 70 nM. The IC50 [5] was 70 nM, the IC50 (NCI-H460 [6]) was 80 nM and the inhibition [7] was “Dose-dependent effect”. It also gave an inhibition [8] of 55%, an inhibition [9] of 68% and an inhibition at 10 µM (UGT1A1) of 86%. For the same compound, the inhibition [10] was 57%.
